Test results reported in ChEMBL document CHEMBL1147401, “Bruceanols D, E, and F three new cytotoxic quassinoids from Brucea antidysenterica” (1993).
Converted amounts (≈) assume the structure as drawn.

Legend:
Format in all cases: functional
Conditions in all cases: read-out: ED50 (the source's name)
TE-671 = assay: Cytotoxicity against human TE671 cells
Procedure, shortened: (§1)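 In vitro cytotoxicity assay run by published protocols. Cell panel: human malignant melanoma ([…]), lung carcinoma (A-549), ileocecal adenocarcinoma (HCT-8), nasopharyngeal epidermoid carcinoma (KB), medulloblastoma (TE-671), and murine lymphocytic leukemia (P-388).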

RPMI-7951 = assay: Cytotoxicity against human RPMI7951 cells; procedure, shortened: as §1
P388 = assay: Cytotoxicity against mouse P388 cells; procedure, shortened: as §1
HCT-8 = assay: Cytotoxicity against human HCT8 cells; procedure, shortened: as §1
KB = assay: Cytotoxicity against human KB cells; procedure, shortened: as §1
A549 = assay: Cytotoxicity against human A549 cells; procedure, shortened: as §1

SMILES | EC50 (TE-671) [µg/mL] | EC50 (RPMI-7951) [µg/mL] | EC50 (P388) [µg/mL] | EC50 (HCT-8) [µg/mL] | EC50 (KB) [µg/mL] | EC50 (A549) [µg/mL]
COC(=O)[C@]12OC[C@]34[C@H]([C@@H](O)[C@@H]1O)[C@@]1(C)[C@H](O)C(=O)C[C@@H](C)[C@@H]1C[C@H]3OC(=O)[C@H](OC(=O)/C=C(\C)C(C)C)[C@@H]24 [BRUCEANOL E] | 0.12 (≈ 0.218 µM) | 0.11 (≈ 0.2 µM) | 0.57 (≈ 1.04 µM) | 0.37 (≈ 0.672 µM) | 0.55 (≈ 0.999 µM) | 3.75 (≈ 6.81 µM)
COC(=O)[C@]12OC[C@]34[C@H]([C@@H](O)[C@@H]1O)[C@@]1(C)[C@H](O)C(=O)C=C(C)[C@@H]1C[C@H]3OC(=O)[C@H](OC(=O)/C=C(\C)C(C)C)[C@@H]24 [BRUCEANOL D] | 0.08 (≈ 0.146 µM) | 0.09 (≈ 0.164 µM) | 0.09 (≈ 0.164 µM) | 0.09 (≈ 0.164 µM) | 0.08 (≈ 0.146 µM) | 0.55 (≈ 1 µM)
COC(=O)[C@]12OC[C@]34[C@H]([C@@H](O)[C@@H]1O)[C@@]1(C)C(=O)C(O)=C[C@@H](C)[C@@H]1C[C@H]3OC(=O)[C@H](OC(=O)/C=C(\C)C(C)C)[C@@H]24 [BRUCEANOL F] | 0.09 (≈ 0.164 µM) | 0.09 (≈ 0.164 µM) | 0.36 (≈ 0.656 µM) | 0.13 (≈ 0.237 µM) | 0.43 (≈ 0.784 µM) | 0.55 (≈ 1 µM)
